Measurements of several laboratories.
Each line is one published result; the experiments were not run side by side. Converted amounts (≈) assume the structure as drawn.

SMILES | organism | assay | system | conditions | measurement | value
CC(=O)Oc1cccc2c1[nH]c1c(C3=C[C@@]4(OC(C)=O)CC/C=C\CCCCN5CC[C@@H]3[C@]3(C[C@@H]6/C=C\CCCCN6[C@H]34)C5)nccc12 | Mycobacterium intracellulare | microbial killing |  |  | MBC | > 20 µg/mL
COC(=O)c1cc(-c2cccc(NC(=S)Nc3ccc(C)cc3)c2)on1 | Mycobacteroides chelonae | microbial growth, broth dilution | ATCC35752 | 48 h | MIC | > 64 µg/mL
O=c1c2ccccc2nc(/C=C/c2ccccc2F)n1-c1cccc(O)c1 | Enterococcus faecium | microbial growth, broth dilution | NCTC7171 |  | MIC | 32 µg/mL (≈ 89.3 µM)
Cc1cc(Cc2ccccc2)n(O)c(=O)c1 | Candida albicans | microbial growth | ATCC90028 |  | MIC80 | 1.2 µM (≈ 0.258 µg/mL)
Cc1nc(N)sc1-c1ccnc(Nc2ccc(N3CCOCC3)cc2)n1 | Plasmodium berghei | parasite growth, luciferase | human | liver stage | IC50 | 0.46 µM
COc1cccc(Cc2cc(C)cc(=O)n2O)c1 | Candida albicans | microbial growth | ATCC90028 |  | MIC80 | 2.3 µM (≈ 0.564 µg/mL)
Cc1ccc(/C=C/c2nc3ccccc3c(=O)n2-c2cccc(O)c2)cc1 | Enterococcus faecium | microbial growth, broth dilution | NCTC7171 |  | MIC | > 128 µg/mL
CN(C)C(=O)/C(C#N)=C/c1ccc(-c2nc3cnc4[nH]ccc4c3n2C2CCCCC2)o1 | Murine coronavirus | viral replication |  | 1 µM, 10 h | inhibition | 36%
O=c1c2ccccc2nc(/C=C/c2ccccc2)n1-c1cccc(O)c1 | Enterococcus faecium | microbial growth, broth dilution | NCTC7171 |  | MIC | 32 µg/mL (≈ 94 µM)
COC(=O)c1cc(-c2cccc(NC(=S)Nc3ccc(Cl)cc3)c2)on1 | Mycobacteroides chelonae | microbial growth, broth dilution | ATCC35752 | 48 h | MIC | > 64 µg/mL
Cl.O[C@]12C=C(c3nccc4c3[nH]c3ccccc34)[C@@H]3CCN(CCCC/C=C\CC1)C[C@@]31C[C@@H]3/C=C\CCCCN3[C@H]12 | Mycobacterium intracellulare | microbial growth, resazurin | ATCC23068 |  | IC50 | 0.12 µg/mL
COC(=O)c1cc(-c2cccc(NC(=S)Nc3ccccc3)c2)on1 | Mycobacteroides chelonae | microbial growth, broth dilution | ATCC35752 | 48 h | MIC | > 64 µg/mL
c1ccc2c(c1)CCc1ccccc1C2OCCN1CCNCC1 | Trypanosoma brucei | parasite growth |  |  | EC50 | 9.32 µM
O=c1c2ccccc2nc(/C=C/c2cccc(F)c2)n1-c1cccc(O)c1 | Enterococcus faecium | microbial growth, broth dilution | NCTC7171 |  | MIC | 32 µg/mL (≈ 89.3 µM)
COC(=O)c1cc(-c2cccc(NC(=O)Nc3cccc(Br)c3)c2)on1 | Mycobacteroides chelonae | microbial growth, broth dilution | ATCC35752 | 48 h | MIC | > 64 µg/mL
O=c1c2ccccc2nc(/C=C/c2ccc(F)cc2)n1-c1cccc(O)c1 | Enterococcus faecium | microbial growth, broth dilution | NCTC7171 |  | MIC | 128 µg/mL (≈ 357 µM)
O=C(Nc1cccc(Cl)c1)Nc1ncc(CCNc2ncnc3ccsc23)s1 | Plasmodium berghei | parasite growth, luciferase | human | liver stage | IC50 | 4.2 µM
COC(=O)c1cc(-c2cccc(NC(=O)Nc3ccc(Cl)cc3Cl)c2)on1 | Mycobacteroides chelonae | microbial growth, broth dilution | ATCC35752 | 48 h | MIC | > 64 µg/mL
N#Cc1ccc(/C=C/c2nc3ccccc3c(=O)n2-c2cccc([N+](=O)[O-])c2)cc1 | Enterococcus faecium | microbial growth, broth dilution | NCTC7171 |  | MIC | > 128 µg/mL
COC(=O)c1cc(-c2cccc(NC(=S)Nc3ccc(C#N)cc3)c2)on1 | Mycobacteroides chelonae | microbial growth, broth dilution | ATCC35752 | 48 h | MIC | 64 µg/mL (≈ 169 µM)
O=C(O)CSc1ncnc2cc(-c3cc4ccccc4s3)sc12 | Murine coronavirus | viral replication |  | 1 µM, 10 h | inhibition | -36%
